ChEMBL document CHEMBL3813675, “Identification of potent and selective retinoic acid receptor gamma (RARγ) antagonists for the treatment of osteoarthritis pain using structure based drug design” (Bioorg Med Chem Lett, 2016)
pKi: −log10 of the molar value.

Tests used:
[1] = target: T1, Retinoic acid receptor RXR-alpha/Retinoic acid receptor beta (Homo sapiens, UniProt P10826); test: Displacement of [3H]-TTNPB from RARbeta/RXRalpha (unknown origin) expressed in baculovirus expression system by scintillation proximity assay
T1 sequence (P10826 whole entry): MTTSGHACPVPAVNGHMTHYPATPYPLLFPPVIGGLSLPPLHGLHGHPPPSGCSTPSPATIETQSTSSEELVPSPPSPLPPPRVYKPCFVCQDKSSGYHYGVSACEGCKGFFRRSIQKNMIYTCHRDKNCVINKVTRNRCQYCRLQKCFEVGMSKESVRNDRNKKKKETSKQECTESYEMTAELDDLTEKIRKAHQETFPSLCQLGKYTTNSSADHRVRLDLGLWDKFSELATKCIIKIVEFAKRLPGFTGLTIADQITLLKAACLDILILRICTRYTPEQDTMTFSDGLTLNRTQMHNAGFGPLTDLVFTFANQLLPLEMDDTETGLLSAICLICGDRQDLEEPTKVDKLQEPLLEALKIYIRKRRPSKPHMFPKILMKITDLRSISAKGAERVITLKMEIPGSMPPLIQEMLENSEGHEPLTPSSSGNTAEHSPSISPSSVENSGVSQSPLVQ
T1 sequence (P19793 whole entry): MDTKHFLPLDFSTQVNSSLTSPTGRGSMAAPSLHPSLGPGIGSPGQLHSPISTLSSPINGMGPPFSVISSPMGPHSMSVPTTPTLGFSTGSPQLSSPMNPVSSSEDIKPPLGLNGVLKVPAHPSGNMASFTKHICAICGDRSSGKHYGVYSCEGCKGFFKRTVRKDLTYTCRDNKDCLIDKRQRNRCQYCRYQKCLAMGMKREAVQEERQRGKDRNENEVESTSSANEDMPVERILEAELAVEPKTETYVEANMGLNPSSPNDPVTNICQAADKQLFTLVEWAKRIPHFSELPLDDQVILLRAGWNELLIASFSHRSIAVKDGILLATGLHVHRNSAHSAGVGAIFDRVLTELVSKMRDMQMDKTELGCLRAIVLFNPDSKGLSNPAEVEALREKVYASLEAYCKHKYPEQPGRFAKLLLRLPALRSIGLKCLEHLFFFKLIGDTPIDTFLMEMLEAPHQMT

[2] = species: Homo sapiens; test: Selectivity index, ratio of Ki for RARbeta/RXRalpha (unknown origin) to Ki for RARgamma/RXRalpha (unknown origin) expressed in baculovirus expression system
[3] = target: T2, Retinoic acid receptor gamma (Homo sapiens) (UniProt P13631); test: Antagonist activity at RARgamma-LBD (unknown origin) expressed in HEK-293 cells assessed as inhibition of ATRA induced Gal4/luciferase gene expression after 24 hrs relative to ATRA; format: cell-based; conditions: HEK293
T2 sequence (whole entry): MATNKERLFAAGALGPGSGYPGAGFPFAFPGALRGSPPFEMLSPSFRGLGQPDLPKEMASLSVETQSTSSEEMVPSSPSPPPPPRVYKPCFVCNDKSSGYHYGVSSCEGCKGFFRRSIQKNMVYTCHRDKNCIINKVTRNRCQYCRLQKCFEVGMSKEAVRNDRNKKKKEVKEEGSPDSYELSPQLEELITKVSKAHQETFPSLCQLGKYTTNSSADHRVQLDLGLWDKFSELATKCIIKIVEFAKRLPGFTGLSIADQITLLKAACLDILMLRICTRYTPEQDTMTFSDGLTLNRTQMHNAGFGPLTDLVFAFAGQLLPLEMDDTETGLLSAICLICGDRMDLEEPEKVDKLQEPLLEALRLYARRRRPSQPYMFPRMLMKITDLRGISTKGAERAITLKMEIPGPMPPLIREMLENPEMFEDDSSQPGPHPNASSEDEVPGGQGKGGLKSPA

[4] = target: T3, Retinoic acid receptor RXR-alpha/gamma (Homo sapiens, UniProt P13631+P19793); test: Displacement of [3H]-TTNPB from RARgamma/RXRalpha (unknown origin) expressed in baculovirus expression system by scintillation proximity assay
T3 sequence (P13631 whole entry): T2 sequence (whole entry)
T3 sequence (P19793 whole entry): T1 sequence (P19793 whole entry)

[5] = Selectivity index, ratio of Ki for RARalpha/RXRalpha (unknown origin) to Ki for RARgamma/RXRalpha (unknown origin) expressed in baculovirus expression system; set-up: species or system Homo sapiens
[6] = target: T2, Retinoic acid receptor gamma (Homo sapiens); test: Antagonist activity at RARgamma-LBD (unknown origin) expressed in HEK-293 cells assessed as inhibition of ATRA induced Gal4/luciferase gene expression after 24 hrs; format: cell-based; conditions: HEK293
[7] = target: T4, Retinoic acid receptor alpha/Retinoid X receptor alpha (Homo sapiens, UniProt P10276); test: Displacement of [3H]-TTNPB from RARalpha/RXRalpha (unknown origin) expressed in baculovirus expression system by scintillation proximity assay
T4 sequence (P10276 whole entry): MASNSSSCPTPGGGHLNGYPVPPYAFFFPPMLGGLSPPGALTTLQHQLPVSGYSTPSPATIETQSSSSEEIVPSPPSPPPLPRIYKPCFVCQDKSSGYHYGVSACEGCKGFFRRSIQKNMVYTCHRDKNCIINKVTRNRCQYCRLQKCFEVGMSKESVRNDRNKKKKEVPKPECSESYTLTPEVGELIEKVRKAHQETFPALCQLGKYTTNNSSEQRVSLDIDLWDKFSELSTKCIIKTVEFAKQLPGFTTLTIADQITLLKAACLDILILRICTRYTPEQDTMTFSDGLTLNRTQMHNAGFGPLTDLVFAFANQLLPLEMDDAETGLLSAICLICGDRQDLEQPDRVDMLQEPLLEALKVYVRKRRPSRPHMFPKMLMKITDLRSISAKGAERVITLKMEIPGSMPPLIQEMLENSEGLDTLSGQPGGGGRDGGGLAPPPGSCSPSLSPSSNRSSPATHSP
T4 sequence (P19793 whole entry): T1 sequence (P19793 whole entry)

[8] = Solubility of the compound in simulated intestinal fluid; format: ADME
[9] = target: T5, Retinoic acid receptor alpha (Homo sapiens, UniProt P10276); test: Antagonist activity at RARalpha-LBD (unknown origin) expressed in HEK-293 cells assessed as inhibition of ATRA induced Gal4/luciferase gene expression after 24 hrs; format: cell-based, HEK293
T5 sequence (P10276 whole entry): T4 sequence (P10276 whole entry)

[10] = AUC in rat at 0.72 mg/kg, po administered for 14 days; format: ADME, organism-based; conditions: in vivo
[11] = AUC in rat at 10 mg/kg, po administered for 14 days; format: ADME, organism-based; conditions: in vivo
[12] = system: Rattus norvegicus; test: Toxicity in rat assessed as testicular degeneration at 30 mg/kg, po administered for 14 days; format: organism-based; conditions: in vivo, 336 h
[13] = target: T6, Retinoic acid receptor beta (Homo sapiens) (UniProt P10826); test: Antagonist activity at RARbeta-LBD (unknown origin) expressed in HEK-293 cells assessed as inhibition of ATRA induced Gal4/luciferase gene expression after 24 hrs; format: cell-based; conditions: HEK293
T6 sequence (whole entry): T1 sequence (P10826 whole entry)

[14] = system: Rattus norvegicus; test: Analgesic activity in MIA-induced osteoarthritis-like joint pain rat model assessed as reduction in differential weight bearing between contralateral and ipsilateral limbs administered on day 9 post MIA challenge as single oral dose; format: functional; conditions: 216 h
Summary of the method: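 Rats received a single intraarticular injection of mono-iodoacetate into one hind limb joint. Joint pain read as differential weight bearing between contralateral and ipsilateral limbs. Compound given as a single oral dose on the day of testing. ED50 derived from the dose-response.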

[15] = AUC in rat at 30 mg/kg, po administered for 14 days; format: ADME, organism-based; conditions: in vivo
[16] = Oral bioavailability in rat at 10 mg/kg measured up to 14 days; format: ADME, organism-based; conditions: in vivo
[17] = system: Rattus norvegicus; test: Toxicity in rat assessed as testicular degeneration at 10 mg/kg, po administered for 14 days; format: organism-based; conditions: in vivo, 336 h

| SMILES | pKi [1] | Ratio Ki [2] | Imax [3] [%] | pKi [4] | Ratio Ki [5] | Kb [6] [nM] | pKi [7] | solubility ([8]; simulated gi fluid) [µg/mL] | Kb [9] [nM] | AUC at 336 h [10] [ng·h/mL] | AUC at 336 h [11] [ng·h/mL] | solubility ([8]; simulated intestinal fluid, read-out: solubility) [µg/mL] | Activity [12] | Kb [13] [nM] | ED50 [14] [mg/kg] | AUC at 336 h [15] [ng·h/mL] | bioavailability [16] [%] | Activity [17] |
| --- | --- | --- | --- | --- | --- | --- | --- | --- | --- | --- | --- | --- | --- | --- | --- | --- | --- | --- |
| CC(C)(C)c1cc(-c2cc(-c3ccc(C(=O)O)cc3)nn2-c2ccc(C(=O)N3CCOCC3)cc2)cc(C(C)(C)C)c1 | < 5.53 | > 1320 | > 100 | 8.64 | >752 | 7.2 | < 5.77 |  |  |  |  |  |  |  |  |  |  |  |
| CC(C)c1cc(-c2cc(-c3ccc(C(=O)O)cc3)nn2-c2ccc(S(C)(=O)=O)cc2)cc(C(C)(C)C)c1 | 6.88 |  |  | 8.80 | 54 |  | 7.06 |  |  |  |  |  |  |  |  |  |  |  |
| CC(C)(C)c1cccc(-c2cc(-c3ccc(C(=O)O)cc3)nn2-c2ccc(S(C)(=O)=O)cc2)c1 | 8.37 |  |  | 8.96 | 1.6 |  | 8.74 |  |  |  |  |  |  |  |  |  |  |  |
| Cc1cc(-c2cc(-c3ccc(C(=O)O)cc3)nn2-c2ccc(S(C)(=O)=O)cc2)cc(C(C)(C)C)c1 | 8.00 |  |  | 8.96 | 5.6 |  | 8.21 |  |  |  |  |  |  |  |  |  |  |  |
| CC(C)(C)c1cc(-c2cc(-c3ccc(C(=O)O)cc3)nn2-c2ccc(S(C)(=O)=O)cc2)cc(C(C)(C)C)c1 | 6.00 | 228 | > 100 | 8.36 | 106 | 13.5 | 6.34 | < 0.1 |  |  |  |  |  |  |  |  |  |  |
| CC(C)(C)c1cc(-c2cc(-c3ccc(C(=O)O)cc3)nn2-c2ccc(C(N)=O)cc2)cc(C(C)(C)C)c1 | < 5.53 | > 2210 | 79 | 8.85 | >1259 | 14.7 | < 5.77 |  |  |  |  |  |  |  |  |  |  |  |
| CN(C)S(=O)(=O)c1ccc(-n2nc(-c3ccc(C(=O)O)cc3)cc2-c2cc(C(C)(C)C)cc(C(C)(C)C)c2)cc1 | < 5.53 | > 725 | > 100 | 8.39 | >414 | 11.1 | < 5.77 |  |  |  |  |  |  |  |  |  |  |  |
| CC1(C)CC=C(c2ccccc2)c2cc(/C=C/c3ccc(C(=O)O)cc3)ccc21 |  |  | > 100 | 7.76 |  | 18.5 | 8.11 |  |  |  |  |  |  |  |  |  |  |  |
| CN1CCN(C(=O)c2ccc(-n3nc(-c4ccc(C(=O)O)cc4)cc3-c3cc(C(C)(C)C)cc(C(C)(C)C)c3)cc2)CC1 | < 5.53 | > 2730 | > 100 | 8.96 | >1560 | 7.1 | < 5.77 |  | > 4440 | 154 | 9100 | > 1000 | Toxic | 1510 | 0.724 | 36800 | 26 | Non-toxic |
| CC1(C)CCC(C)(C)c2cc(-c3cc(-c4ccc(C(=O)O)cc4)nn3-c3ccc(S(C)(=O)=O)cc3)ccc21 | 8.28 | 10 | > 100 | 9.57 | 10 | 2.2 | 8.55 |  |  |  |  |  |  |  |  |  |  |  |
| CN(C)C(=O)c1ccc(-n2nc(-c3ccc(C(=O)O)cc3)cc2-c2cc(C(C)(C)C)cc(C(C)(C)C)c2)cc1 | < 5.53 | > 1340 | > 100 | 8.66 | >766 | 21.3 | < 5.77 |  |  |  |  |  |  |  |  |  |  |  |
